These results are taken from ChEMBL document CHEMBL1125755, “Synthesis and structure-activity relationships of benzo[b]thienylallylamine antimycotics” (1991).

Molecules are shown by their SMILES. In brackets after ≈: the same amount, converted by molar mass.

In assay [1] the test system is Candida albicans. In words: In vitro minimum inhibitory concentration at which no signs of fungal growth were detected against laboratory adapted strains of Candida albicans. The class given is functional. An outline of the steps:
(§1)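 Yeast blastospores taken from shaken cultures about 30 h old, grown at 37 °C in yeast nitrogen base. Tube dilution used malt extract broth (pH 4.8); compounds were dissolved in DMSO and serially diluted in medium. Incubated at 30 °C and read after 48 h. MIC is the lowest concentration with no macroscopic growth.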

Assay [2] relates to Arthrodermataceae. Nature of the assay: In vitro minimum inhibitory concentration at which no signs of fungal growth were detected against laboratory adapted strains of dermatophytes. It counts as functional. An outline of the steps: (§2)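 Sabouraud's dextrose broth (pH 6.5) in glass tubes; compounds dissolved in DMSO and serially diluted with medium. Incubated at 30 °C and read after 7 days. MIC is the lowest concentration with no macroscopically visible fungal growth.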

Assay [3] concerns Sporothrix schenckii. Nature of the assay: In vitro minimum inhibitory concentration at which no signs of fungal growth were detected against laboratory adapted strains of Sporothrix schenck ii. The class given is functional. The method, boiled down: as §2
For assay [4], the system named is Scopulariopsis brevicaulis. Nature of the assay: In vitro minimum inhibitory concentration at which no signs of fungal growth were detected against laboratory adapted strains of Scopulariopsis brevicaulis. It counts as functional. The method, boiled down:
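Inoculum of this mould harvested from 21-day-old Kimming agar cultures grown at 30 °C. Compounds dissolved in DMSO and serially diluted in broth in glass tubes. Incubated at 30 °C and read after 72 h. MIC is the lowest concentration with no macroscopically detectable growth.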

The subject of assay [5] is Trichophyton benhamiae. Nature of the assay: In vitro minimum inhibitory concentration which is the lowest concentration at which no signs of fungal growth were detected against Trichophyton mentagrophytes. The class given is functional, Arthroderma benhamiae. An outline of the steps: (§3)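 Dermatophytes were tested in glass tubes of Sabouraud's dextrose broth (pH 6.5) against DMSO-dissolved compounds serially diluted in the medium. Inoculum was taken by spatula from 21-day Kimming agar cultures grown at 30 °C. Incubation was 7 days at 30 °C. MIC was the lowest concentration showing no macroscopic fungal growth.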

Assay [6] concerns Microsporum canis. In words: In vitro minimum inhibitory concentration which is the lowest concentration at which no signs of fungal growth were detected against Microsporum canis. It counts as functional. The method, boiled down: as §3
For assay [7], the system named is Arthrodermataceae. Nature of the assay: In vitro minimum inhibitory concentration at which no signs of fungal growth were detected against clinically isolated strains of dermatophytes. It counts as functional. The method, boiled down:
as §3

In assay [8] the test system is Candida parapsilosis. Nature of the assay: In vitro minimum inhibitory concentration at which no signs of fungal growth were detected against laboratory adapted strains of Candida parapsilosis. The class given is functional. The note with it: Lodderomyces parapsilosis. An outline of the steps: as §1
Assay [9] concerns Candida parapsilosis. In words: In vitro minimum inhibitory concentration which is the lowest concentration at which no signs of fungal growth were detected against Candida parapsilosis 39. It counts as functional. The note with it: Lodderomyces parapsilosis. An outline of the steps:
(§4)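 Yeast tube dilution in malt extract broth (pH 4.8), with compounds in DMSO serially diluted in the medium. Inoculum was blastospores from about 30-h shaken cultures in yeast nitrogen base at 37 °C. Growth was read after 48 h at 30 °C. MIC was the lowest concentration without macroscopically visible growth.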

The test system of assay [10] is Aspergillus fumigatus. In words: In vitro minimum inhibitory concentration which is the lowest concentration at which no signs of fungal growth were detected against Aspergillus fumigatus.
Assay [11] relates to Nakaseomyces glabratus. In words: In vitro minimum inhibitory concentration at which no signs of fungal growth were detected against laboratory adapted strains of Torulopsis glabrata. It counts as functional. The method, boiled down: as §1
The subject of assay [12] is Candida albicans. In words: In vitro minimum inhibitory concentration at which no signs of fungal growth were detected against clinically isolated strains of Candida albicans. The class given is functional. The method, boiled down: as §4
The test system of assay [13] is Aspergillus fumigatus. Nature of the assay: In vitro minimum inhibitory concentration at which no signs of fungal growth were detected against laboratory adapted strains of Aspergillus fumigatus. The class given is functional. An outline of the steps:
(§5)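 Inoculum of filamentous fungi harvested from 21-day-old Kimming agar cultures grown at 30 °C. Broth dilution in glass tubes with Sabouraud's dextrose broth (pH 6.5); compounds dissolved in DMSO and serially diluted in medium. Incubation at 30 °C, read after 72 h. MIC taken as the lowest concentration with no macroscopically visible growth.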

Assay [14] concerns Sporothrix schenckii. Nature of the assay: In vitro minimum inhibitory concentration which is the lowest concentration at which no signs of fungal growth were detected against Sporothrix schenckii.
For assay [15], the system named is Candida albicans. Nature of the assay: In vitro minimum inhibitory concentration which is the lowest concentration at which no signs of fungal growth were detected against Candida albicans 124. It counts as functional. An outline of the steps: as §4
Assay [16] concerns Aspergillus niger. In words: In vitro minimum inhibitory concentration at which no signs of fungal growth were detected against laboratory adapted strains of Aspergillus niger. The class given is functional. An outline of the steps: as §5

Take `CN(C/C=C/C#CC(C)(C)C)Cc1cccc2ccccc12` [TERBINAFINE]: the minimal inhibitory concentration (MIC) (commonly the lowest concentration found to suppress growth) worked out at 50 µg/mL (≈ 172 µM) in assay [1]; 0.006 µg/mL (≈ 0.0206 µM) in assay [2]; 0.4 µg/mL (≈ 1.37 µM) in [3]; 0.8 µg/mL (≈ 2.75 µM) in assay [4]; 0.003 µg/mL (≈ 0.0103 µM) in assay [5]; 0.006 µg/mL (≈ 0.0206 µM) in assay [6]. Moreover, the MIC in [7] was 0.01 µg/mL (≈ 0.0343 µM); in assay [8], 0.8 µg/mL (≈ 2.75 µM); in [9] it was 0.8 µg/mL (≈ 2.75 µM); in assay [10], 0.4 µg/mL (≈ 1.37 µM); in assay [11] it was above 100 µg/mL; in [12], 100 µg/mL (≈ 343 µM). Further, the MIC in [13] was 1.56 µg/mL (≈ 5.35 µM); in assay [14] it was 0.8 µg/mL (≈ 2.75 µM); in assay [15], 25 µg/mL (≈ 85.8 µM); in assay [16] it was 0.02 µg/mL (≈ 0.0686 µM).
